Source: ChEMBL document CHEMBL4808178 (J Med Chem, 2021)
The source made the active and inactive calls. The rule behind the calls is not given here.

Columns and labels:
[1] = Cmax in Sprague-Dawley rat at 25 mg/kg, po measured up to 48 hrs by LC-MS/MS analysis; format: ADME, organism-based; design: route oral, dose 25 mg/kg, time <=48; settings: in vivo
In short: (§1)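 Overnight-fasted male SD rats (about 250−270 g), three per group, single oral 25 mg/kg; test compound suspended in 5% CMC-Na, control as sodium salt in phosphate buffer. Blood sampled 0.25–48 h, plasma by centrifugation, stored −40 °C, quantified by LC−MS/MS against plasma standard curve (3–3000 ng/mL) with internal standard; model-fitted PK parameters.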

[2] = system: PC-3; assay: Cytotoxicity against human PC3 cells assessed as reduction in cell viability incubated for 72 hrs by MTT assay; format: functional, cell-based; settings: PC-3, 72 h
In short: (§2)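 About 5 × 10³ cells/well, seeded overnight at 37 °C, 5% CO₂, in DMEM or RPMI-1640 with 10% FBS and antibiotics. DMSO-dissolved compounds diluted in medium, exposure 72 h.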

[3] = AUC(0 to t) in Sprague-Dawley rat at 25 mg/kg, po measured up to 48 hrs by LC-MS/MS analysis; format: ADME, organism-based; design: route oral, dose 25 mg/kg, time <=48; settings: in vivo; in short: as §1
[4] = MRT(0 to t) in Sprague-Dawley rat at 25 mg/kg, po measured up to 48 hrs by LC-MS/MS analysis; format: ADME, organism-based; settings: in vivo
In short: (§3)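 Overnight-fasted male SD rats (250−270 g, n = 3/group), single oral 25 mg/kg in 5% CMC-Na (reference sodium salt in phosphate buffer); plasma at 0.25–48 h (12 timepoints), stored −40 °C; LC−MS/MS with internal-standard calibration 3–3000 ng/mL; parameters fitted by model.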

[5] = system: HCT-116; assay: Induction of cell cycle arrest in human HCT116 cells assessed as accumulation at S phase at 20 uM after 24 hrs by propidium iodide-staining based flow cytometry (reference value: 36.43%); format: functional
[6] = Tmax in Sprague-Dawley rat at 25 mg/kg, po measured up to 48 hrs by LC-MS/MS analysis; format: ADME, organism-based; settings: in vivo; in short: as §3
[7] = target: T1, Aldehyde dehydrogenase 1A1 (Homo sapiens) (UniProt P00352); assay: Inhibition of ALDH1A1 in human HCT116 cells at 5 uM after 24 hrs by aldefluor staining based fluorescence analysis; format: cell-based; settings: HCT-116
T1 sequence (whole entry): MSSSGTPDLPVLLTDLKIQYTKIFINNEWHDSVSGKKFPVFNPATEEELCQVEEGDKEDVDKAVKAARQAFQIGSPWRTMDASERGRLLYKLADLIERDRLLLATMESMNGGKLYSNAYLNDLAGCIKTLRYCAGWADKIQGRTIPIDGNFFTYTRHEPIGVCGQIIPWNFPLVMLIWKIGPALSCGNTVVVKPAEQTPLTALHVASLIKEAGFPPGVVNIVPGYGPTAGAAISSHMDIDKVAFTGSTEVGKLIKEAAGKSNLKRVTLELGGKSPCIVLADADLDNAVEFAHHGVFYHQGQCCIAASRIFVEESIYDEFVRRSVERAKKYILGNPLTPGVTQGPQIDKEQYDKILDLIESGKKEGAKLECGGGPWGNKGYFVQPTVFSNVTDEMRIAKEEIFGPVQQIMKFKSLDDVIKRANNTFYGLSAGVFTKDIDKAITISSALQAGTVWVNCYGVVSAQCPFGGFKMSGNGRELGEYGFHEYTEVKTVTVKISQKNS
In short: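 HCT-116 cells, 2 × 10⁵/well, grown overnight at 37 °C, 5% CO₂, then treated 24 h (vehicle DMSO). Aldefluor staining read in FITC channel by FACS for proportion of ALDH⁺ cells; DEAB-pretreated cells set baseline fluorescence.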

[8] = system: HCT-116; assay: Induction of apoptosis in human HCT116 cells assessed as necrotic cells at 5 uM after 24 hrs by annexin V-FITC/propidium iodide staining based flow cytometry (reference value: 5.6%); format: functional
[9] = system: L02; assay: Cytotoxicity against human L02 cells assessed as reduction in cell viability incubated for 72 hrs by MTT assay; format: cell-based; settings: L02, 72 h; in short: as §2
[10] = system: T-24; assay: Cytotoxicity against human T24 cells assessed as reduction in cell viability incubated for 72 hrs by MTT assay; format: functional, cell-based; settings: T-24, 72 h; in short: as §2
[11] = system: HCT-116; assay: Induction of apoptosis in human HCT116 cells assessed as viable cells at 5 uM after 24 hrs by annexin V-FITC/propidium iodide staining based flow cytometry (reference value: 88.3%); format: functional; settings: read-out: Activity
[12] = system: HCT-116; assay: Antitumor activity against human HCT116 cells xenografted in BALB/c athymic nude mouse assessed as tumor growth inhibition at 60 mg/kg, po administered twice daily for 4 weeks and measured every 3 days; format: functional; settings: HCT-116, po, 672 h, read-out: TGI
In short: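 Male BALB/c athymic nude mice, 5 weeks old, 16−18 g, given 0.2 mL of 5 × 10⁷ cells/mL HCT-116 in right armpit. At about 100 mm³, randomized to groups of five; intragastric dosing twice daily for 4 weeks. Tumor volume and body weight every 3 days; tumors weighed after sacrifice; organs HE-stained.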

[13] = system: HCT-116; assay: Induction of cell cycle arrest in human HCT116 cells assessed as accumulation at G2/M phase at 20 uM after 24 hrs by propidium iodide-staining based flow cytometry (reference value: 14.67%); format: functional
[14] = system: HCT-116; assay: Induction of apoptosis in human HCT116 cells assessed as early apoptotic cells at 5 uM after 24 hrs by annexin V-FITC/propidium iodide staining based flow cytometry (reference value: 1%); format: functional
[15] = Half life in Sprague-Dawley rat at 25 mg/kg, po measured up to 48 hrs by LC-MS/MS analysis; format: ADME, organism-based; settings: in vivo; in short: as §1
[16] = system: HCT-116; assay: Cytotoxicity against human HCT-116 cells assessed as reduction in cell viability incubated for 72 hrs by MTT assay; format: functional, cell-based; settings: HCT-116, 72 h; in short: as §2
[17] = system: MCF7; assay: Cytotoxicity against human MCF7 cells assessed as reduction in cell viability incubated for 72 hrs by MTT assay; format: functional, cell-based; settings: MCF7, 72 h; in short: as §2
[18] = system: HCT-116; assay: Induction of cell cycle arrest in human HCT116 cells assessed as accumulation at G0/G1 phase at 20 uM after 24 hrs by propidium iodide-staining based flow cytometry (reference value: 48.89%); format: functional
[19] = Clearance in Sprague-Dawley rat at 25 mg/kg, po measured up to 48 hrs by LC-MS/MS analysis; format: ADME, organism-based; settings: in vivo; in short: as §1
[20] = system: HCT-116; assay: Induction of apoptosis in human HCT116 cells assessed as late apoptotic cells at 5 uM after 24 hrs by annexin V-FITC/propidium iodide staining based flow cytometry (reference value: 5.1%); format: functional
[21] = AUC(0 to infinity) in Sprague-Dawley rat at 25 mg/kg, po measured up to 48 hrs by LC-MS/MS analysis; format: ADME, organism-based; design: route oral, dose 25 mg/kg, time <=48; settings: in vivo; in short: as §1
[22] = MRT(0 to infinity) in Sprague-Dawley rat at 25 mg/kg, po measured up to 48 hrs by LC-MS/MS analysis; format: ADME, organism-based; settings: in vivo; in short: as §3
[23] = system: HCT-116; assay: Inhibition of cell stemness in human HCT116 cells assessed as morphological alterations at 5 uM after 10 days by microscopic analysis; format: functional, cell-based; settings: time 10.0 day
In short: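 Sorted ALDH⁺ HCT-116 cells, 800/well, in serum-free DMEM with B27 (1:50), EGF 20 ng/mL, β-FGF 10 ng/mL; co-incubated with compound (5 μM) or DMSO vehicle for 10 days; sphere number, diameter and morphology scored from microscopy images; mean ± SD, n = 3.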

[24] = Volume of distribution in Sprague-Dawley rat at 25 mg/kg, po measured up to 48 hrs by LC-MS/MS analysis; format: ADME, organism-based; settings: in vivo; in short: as §3
[25] = system: HCT-116; assay: Inhibition of cell stemness in human HCT116 cells assessed as inhibition of CD44+/CD133+ expression at 20 uM after 24 hrs by flow cytometry analysis; format: functional
In short: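 ALDH⁺ HCT-116 subpopulation sorted by flow cytometry; 2 × 10⁵ cells/well seeded overnight at 37 °C, 5% CO₂; treated 20 μM for 24 h (vehicle DMSO); stained with PE anti-CD133 and FITC anti-CD44 30 min; CD44⁺/CD133⁺ read by flow cytometry.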

[26] = system: HT-29; assay: Cytotoxicity against human HT-29 cells assessed as reduction in cell viability incubated for 72 hrs by MTT assay; format: functional, cell-based; settings: HT-29, 72 h

In the case of `O=C(O)c1ccc2c(c1)nc(Nc1cccc(Cl)c1)c1ccncc12` [SILMITASERTIB], the Cmax [1] is reported as 6790 ng/mL, the IC50 [2] is reported as 12.8 µM and the AUC(0-t) at 48 h [3] is reported as 38900 ng·h/mL. For the same compound, the MRT last at 48 h [4] was 6.45 h, the Activity [5] was 26.31% and the Tmax [6] was 2 h. For the same compound, the inhibition [7] was 61%, the Activity [8] was 4.2% and the IC50 [9] was 23 µM. The IC50 [10] was 12.9 µM, the viability at 5 µM [11] was 80.7% and the inhibition in vivo at 60 mg/kg [12] was 15%. It also gave an Activity [13] of 11.21%, an Activity [14] of 6.8% and a half-life [15] of 349 min. The IC50 [16] was 13.2 µM, the IC50 [17] was 15.3 µM and the Activity [18] was 62.48%. The CL/F [19] was 10.5 mL/min/kg, the Activity [20] was 8.3% and the AUC(0-inf) [21] was 40000 ng·h/mL. The MRT inf [22] was 6.52 h, the inhibition [23] was “Active” and the Vd [24] was 2.39 L/kg. It also gave an inhibition at 20 µM [25] of 58% and an IC50 [26] of 16 µM.
